Results as given in ChEMBL document CHEMBL1125363, “Novel piperidine sigma receptor ligands as potential antipsychotic drugs” (J Med Chem, 1992).

Tests used:
[1] = target: Sigma non-opioid intracellular receptor 1 (Mus musculus, UniProt O55242); assay: In vitro binding affinity for the mouse sigma opioid receptor
[2] = target: D(2) dopamine receptor (Mus musculus, UniProt P61168); assay: In vitro binding affinity towards dopamine receptor D2
[3] = species on record: Mus musculus; assay: Potency was tested using Anti mescaline test(Intra peritoneal); type: functional
Summary of the method: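 Mouse mescaline-antagonism test with the test compound given intraperitoneally. Read-out is the ED50 in mg/kg ip.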

[4] = target: Serotonin 2 (5-HT2) receptor (Mus musculus, UniProt Q02152+P34968+P35363); assay: In vitro binding affinity for serotonin 5-hydroxytryptamine (5-HT) 2 receptors; type: protein assay
[5] = Oral potency by using Anti aggression test; type: functional
Summary of the method: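 Mice were held in prolonged isolation, then exposed to intruders. The aggressive response was scored after oral dosing of the test compound. Potency is the ED50 in mg/kg po.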

[6] = species on record: Rattus norvegicus; assay: Oral potency tested using 5HTP induced head twitch test; type: functional
[7] = species on record: Mus musculus; assay: Oral potency tested using apomorphine induced climbing test; type: functional
[8] = species on record: Mus musculus; assay: Oral potency tested by using anti-mescaline test; type: functional
Summary of the method: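 Mice; mescaline was given to evoke hallucinogen-type behaviour, and the test compound was dosed orally to antagonise it. Potency is the ED50 in mg/kg po. Some ED50s are the average of three measurements.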

Sigma non-opioid intracellular receptor 1, sequence (O55242 whole entry): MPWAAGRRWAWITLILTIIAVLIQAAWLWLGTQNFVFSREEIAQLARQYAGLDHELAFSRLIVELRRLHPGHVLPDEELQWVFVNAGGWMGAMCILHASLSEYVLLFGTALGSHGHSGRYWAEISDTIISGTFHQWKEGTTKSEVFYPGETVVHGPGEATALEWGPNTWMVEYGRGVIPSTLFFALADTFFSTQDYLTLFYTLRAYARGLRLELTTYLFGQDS
D(2) dopamine receptor, sequence (P61168 whole entry): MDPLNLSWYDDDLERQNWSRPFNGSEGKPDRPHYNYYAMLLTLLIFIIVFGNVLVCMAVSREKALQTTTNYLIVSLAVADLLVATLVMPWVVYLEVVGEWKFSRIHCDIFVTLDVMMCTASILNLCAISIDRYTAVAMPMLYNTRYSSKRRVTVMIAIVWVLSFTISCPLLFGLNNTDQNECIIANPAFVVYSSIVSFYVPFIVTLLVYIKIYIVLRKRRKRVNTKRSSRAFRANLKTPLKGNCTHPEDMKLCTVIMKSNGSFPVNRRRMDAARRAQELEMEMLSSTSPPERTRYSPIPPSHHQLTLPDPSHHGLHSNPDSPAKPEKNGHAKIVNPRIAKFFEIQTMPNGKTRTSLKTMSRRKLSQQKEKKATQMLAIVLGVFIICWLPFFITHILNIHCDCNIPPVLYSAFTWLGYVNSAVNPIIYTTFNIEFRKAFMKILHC

SMILES: CN(C)c1cccc(OCC2CCN(CC3CC3)CC2)c1.O
- Ki [1]: 5 nM
- IC50 [2]: 7330 nM
- ED50 [3]: < 10 mg/kg
- Ki [4]: 1158 nM

SMILES: Fc1ccc(OCC2CCN(CC3CC3)CC2)cc1
- ED50 [5]: 12 mg/kg
- Ki [1]: 2 nM
- IC50 [2]: 381 nM
- ED50 [6]: 10 mg/kg
- ED50 [7]: > 30 mg/kg
- Ki [4]: 9 nM
- ED50 [8]: 2.9 mg/kg

SMILES: Cl.c1ccc(CCCCOCC2CCN(Cc3ccccc3)CC2)cc1
- Ki [1]: 2 nM
- IC50 [2]: 4340 nM
- ED50 [3]: > 10 mg/kg
- Ki [4]: 224 nM

SMILES: Cl.Fc1ccc(COCC2CCN(Cc3ccc4ccccc4c3)CC2)cc1
- IC50 [2]: 305 nM
- ED50 [3]: > 10 mg/kg
- Ki [4]: 251 nM

SMILES: Cl.c1ccc(CCCCCOCC2CCN(Cc3ccccc3)CC2)cc1
- Ki [1]: 26 nM
- IC50 [2]: 1850 nM
- ED50 [3]: > 10 mg/kg
- Ki [4]: 186 nM

SMILES: Cl.Fc1ccc(COCC2CCN(Cc3ccc(Cl)cc3)CC2)cc1
- Ki [1]: 2 nM
- ED50 [3]: < 10 mg/kg
- Ki [4]: 281 nM

SMILES: O.O=C(Cc1ccc(F)cc1)C1CCN(Cc2ccncc2)CC1.O=C(O)/C=C\C(=O)O
- ED50 [5]: 38 mg/kg
- Ki [1]: 7 nM
- IC50 [2]: > 10000 nM
- ED50 [6]: 28 mg/kg
- Ki [4]: 1705 nM
- ED50 [8]: 10 mg/kg

SMILES: Cl.Fc1ccc(COCC2CCN(Cc3ccc(-c4ccccc4)cc3)CC2)cc1
- Ki [1]: 14 nM
- IC50 [2]: 818 nM
- ED50 [3]: > 10 mg/kg
- Ki [4]: > 1000 nM

SMILES: CC(C)(C)c1ccc(COCCC2CCN(Cc3ccccc3)CC2)cc1.Cl
- Ki [1]: 4.5 nM
- IC50 [2]: 6750 nM
- ED50 [3]: > 10 mg/kg
- Ki [4]: 939 nM

SMILES: Cl.c1ccc(CN2CCC(COc3ccc4ccccc4n3)CC2)cc1
- Ki [1]: 5.6 nM
- IC50 [2]: 6300 nM
- ED50 [3]: < 10 mg/kg
- Ki [4]: 311 nM

SMILES: O=C(CC1CCN(Cc2ccc(F)cc2)CC1)c1ccc(F)cc1
- ED50 [5]: 4.5 mg/kg
- Ki [1]: 3 nM
- IC50 [2]: 608 nM
- ED50 [6]: < 10 mg/kg
- ED50 [7]: < 10 mg/kg
- Ki [4]: 26 nM
- ED50 [8]: 4.5 mg/kg

SMILES: Cl.Fc1ccc(OCC2CCN(Cc3ccccc3)CC2)cc1.O
- ED50 [5]: 8.2 mg/kg
- Ki [1]: 2 nM
- IC50 [2]: 870 nM
- ED50 [7]: > 30 mg/kg
- Ki [4]: 28 nM
- ED50 [8]: 4 mg/kg

SMILES: Cl.O.OC(Cc1ccc(F)cc1)C1CCN(Cc2ccccc2)CC1 (configuration not stated)
- ED50 [5]: > 30 mg/kg
- Ki [1]: 3 nM
- IC50 [2]: 789 nM
- ED50 [7]: > 30 mg/kg
- Ki [4]: 360 nM
- ED50 [8]: 5 mg/kg

SMILES: Fc1ccc(OCC2CCN(CCC3CC3)CC2)cc1.O=C(O)/C=C/C(=O)O
- ED50 [5]: 4.5 mg/kg
- Ki [1]: 3 nM
- IC50 [2]: 428 nM
- ED50 [6]: < 10 mg/kg
- ED50 [8]: 3.1 mg/kg

SMILES: O.c1ccc(-c2ccc(OCC3CCN(CC4CC4)CC3)cc2)cc1
- ED50 [5]: 30 mg/kg
- Ki [1]: 12 nM
- IC50 [2]: > 10000 nM
- ED50 [6]: > 30 mg/kg
- ED50 [7]: > 30 mg/kg
- Ki [4]: > 10000 nM
- ED50 [8]: 7.5 mg/kg

SMILES: O=C(O)/C=C\C(=O)O.c1ccc(CCCOC2CCN(Cc3ccccc3)CC2)cc1
- Ki [1]: 2 nM
- IC50 [2]: 8100 nM
- ED50 [3]: < 10 mg/kg

SMILES: O.O=C(O)/C=C\C(=O)O.c1ccc(CN2CCC(COCc3ccc(-c4ccccc4)cc3)CC2)cc1
- Ki [1]: 20 nM
- IC50 [2]: 1850 nM
- ED50 [3]: 10 mg/kg
- Ki [4]: 47 nM

SMILES: Cl.Clc1ccc(OCC2CCN(Cc3ccccc3)CC2)cc1
- ED50 [5]: 10 mg/kg
- Ki [1]: 8.3 nM
- IC50 [2]: 4210 nM
- ED50 [6]: > 10 mg/kg
- Ki [4]: 137 nM
- ED50 [8]: 8 mg/kg

SMILES: Cl.Fc1ccc(OCC2CCN(CCc3ccc(Cl)cc3)CC2)cc1
- ED50 [5]: 10 mg/kg
- Ki [1]: 5 nM
- IC50 [2]: 368 nM
- ED50 [6]: > 10 mg/kg
- Ki [4]: 26 nM
- ED50 [8]: 1.7 mg/kg

SMILES: Cl.c1ccc(COCC2CCN(Cc3ccccc3)CC2)cc1
- Ki [1]: 4 nM
- IC50 [2]: > 10000 nM
- ED50 [3]: > 10 mg/kg
- Ki [4]: > 1000 nM

SMILES: Cl.c1ccc(CN2CCC(COC3CCCCC3)CC2)cc1
- Ki [1]: 2 nM
- IC50 [2]: > 10000 nM
- ED50 [3]: < 10 mg/kg
- Ki [4]: 1363 nM

SMILES: N#Cc1ccc(OCC2CCN(CC3CC3)CC2)cc1
- ED50 [5]: 2.6 mg/kg
- Ki [1]: 10 nM
- IC50 [2]: > 10000 nM
- ED50 [6]: 29 mg/kg
- Ki [4]: 2818 nM
- ED50 [8]: 1.7 mg/kg

SMILES: Br.COc1ccc(C(=O)CC2CCN(CC3CC3)CC2)cc1
- Ki [1]: 55 nM
- IC50 [2]: 1800 nM
- ED50 [3]: > 10 mg/kg
- Ki [4]: 1883 nM

SMILES: CCCCCN1CCC(COCc2ccc(F)cc2)CC1.Cl
- Ki [1]: 9 nM
- IC50 [2]: 1320 nM
- ED50 [3]: < 10 mg/kg

SMILES: O.c1ccc2cc(OCC3CCN(CC4CC4)CC3)ccc2c1
- Ki [1]: 5 nM
- IC50 [2]: 2960 nM
- ED50 [3]: > 10 mg/kg
- Ki [4]: > 100 nM

SMILES: Cl.Fc1ccc(OCCC2CCN(Cc3ccccc3)CC2)cc1.O
- Ki [1]: 4 nM
- IC50 [2]: 114 nM
- Ki [4]: < 100 nM
- ED50 [8]: 16 mg/kg

SMILES: c1ccc(Oc2ccc(OCC3CCN(CC4CC4)CC3)cc2)cc1
- Ki [1]: 24 nM
- IC50 [2]: > 10000 nM
- Ki [4]: 584 nM
- ED50 [8]: > 30 mg/kg

SMILES: Cl.OC(Cc1ccccc1)C1CCN(Cc2ccccc2)CC1 (configuration not stated)
- Ki [1]: 18 nM
- IC50 [2]: 8300 nM
- Ki [4]: 1603 nM
- ED50 [8]: < 10 mg/kg

SMILES: Fc1ccc(COCC2CCN(Cc3ccncc3)CC2)cc1.O=C(O)/C=C/C(=O)O
- Ki [1]: 2 nM
- IC50 [2]: > 10000 nM
- ED50 [3]: < 10 mg/kg

SMILES: O=C(CC1CCN(CCc2ccc(F)cc2)CC1)c1ccc(F)cc1
- Ki [1]: 7 nM
- IC50 [2]: 57 nM
- Ki [4]: 10 nM
- ED50 [8]: 0.13 mg/kg

SMILES: Cl.Fc1ccc(COCC2CCN(Cc3ccc(OCc4ccccc4)cc3)CC2)cc1
- Ki [1]: 27 nM
- IC50 [2]: 773 nM
- Ki [4]: < 100 nM
- ED50 [8]: < 30 mg/kg

SMILES: O=C(O)/C=C\C(=O)O.c1ccc(CN2CCC(COC3CC3)CC2)cc1
- Ki [1]: 2 nM
- IC50 [2]: > 10000 nM
- Ki [4]: > 10000 nM
- ED50 [8]: > 30 mg/kg

SMILES: Cl.c1ccc(OCC2CCN(CC3CC3)CC2)nc1
- Ki [1]: 44 nM
- IC50 [2]: 4670 nM
- Ki [4]: 1378 nM
- ED50 [8]: > 30 mg/kg

SMILES: O.O=C(O)/C=C\C(=O)O.c1ccc(CN2CCC(COc3cccnc3)CC2)cc1
- Ki [1]: 5 nM
- IC50 [2]: > 10000 nM
- Ki [4]: > 10000 nM
- ED50 [8]: > 30 mg/kg

SMILES: O=C(CC1CCN(Cc2ccc(C(F)(F)F)cc2)CC1)c1ccc(F)cc1
- Ki [1]: 3 nM
- IC50 [2]: 195 nM
- Ki [4]: 6 nM
- ED50 [8]: 1.8 mg/kg

SMILES: Br.O=C(CC1CCN(CCC2CC2)CC1)c1ccc(F)cc1
- Ki [1]: 11 nM
- IC50 [2]: 220 nM
- Ki [4]: 12 nM
- ED50 [8]: < 10 mg/kg

SMILES: Fc1ccc(COCC2CCN(CCc3ccccc3)CC2)cc1.O=C(O)/C=C\C(=O)O
- Ki [1]: 4 nM
- IC50 [2]: 560 nM
- Ki [4]: 24 nM
- ED50 [8]: 15 mg/kg

SMILES: O=C(O)/C=C\C(=O)O.c1ccc(CCCOCC2CCN(Cc3ccccc3)CC2)cc1
- Ki [1]: 3.2 nM
- IC50 [2]: 839 nM
- ED50 [3]: < 10 mg/kg
- Ki [4]: 260 nM

SMILES: Cl.OC(CC1CCN(Cc2ccccc2)CC1)c1ccc(C(F)(F)F)cc1 (configuration not stated)
- Ki [1]: 6 nM
- IC50 [2]: > 10000 nM
- Ki [4]: > 100 nM
- ED50 [8]: > 30 mg/kg

SMILES: O=C(CC1CCN(CCc2ccc(C(F)(F)F)cc2)CC1)c1ccc(F)cc1
- Ki [1]: 9 nM
- IC50 [2]: 10 nM
- Ki [4]: 3.3 nM
- ED50 [8]: < 10 mg/kg
